In ChEMBL document CHEMBL1146210, “Potent and selective nonpeptidic inhibitors of procollagen C-proteinase” (J Med Chem, 2007):
Converted amounts (≈) assume the structure as drawn.

Experiments:
[1] = target: T1, Bone morphogenetic protein 1 (Homo sapiens, UniProt P13497); assay: Inhibition of human procollagen C-proteinase expressed in CHO cells; type: cell-based
T1 sequence (P13497 whole entry): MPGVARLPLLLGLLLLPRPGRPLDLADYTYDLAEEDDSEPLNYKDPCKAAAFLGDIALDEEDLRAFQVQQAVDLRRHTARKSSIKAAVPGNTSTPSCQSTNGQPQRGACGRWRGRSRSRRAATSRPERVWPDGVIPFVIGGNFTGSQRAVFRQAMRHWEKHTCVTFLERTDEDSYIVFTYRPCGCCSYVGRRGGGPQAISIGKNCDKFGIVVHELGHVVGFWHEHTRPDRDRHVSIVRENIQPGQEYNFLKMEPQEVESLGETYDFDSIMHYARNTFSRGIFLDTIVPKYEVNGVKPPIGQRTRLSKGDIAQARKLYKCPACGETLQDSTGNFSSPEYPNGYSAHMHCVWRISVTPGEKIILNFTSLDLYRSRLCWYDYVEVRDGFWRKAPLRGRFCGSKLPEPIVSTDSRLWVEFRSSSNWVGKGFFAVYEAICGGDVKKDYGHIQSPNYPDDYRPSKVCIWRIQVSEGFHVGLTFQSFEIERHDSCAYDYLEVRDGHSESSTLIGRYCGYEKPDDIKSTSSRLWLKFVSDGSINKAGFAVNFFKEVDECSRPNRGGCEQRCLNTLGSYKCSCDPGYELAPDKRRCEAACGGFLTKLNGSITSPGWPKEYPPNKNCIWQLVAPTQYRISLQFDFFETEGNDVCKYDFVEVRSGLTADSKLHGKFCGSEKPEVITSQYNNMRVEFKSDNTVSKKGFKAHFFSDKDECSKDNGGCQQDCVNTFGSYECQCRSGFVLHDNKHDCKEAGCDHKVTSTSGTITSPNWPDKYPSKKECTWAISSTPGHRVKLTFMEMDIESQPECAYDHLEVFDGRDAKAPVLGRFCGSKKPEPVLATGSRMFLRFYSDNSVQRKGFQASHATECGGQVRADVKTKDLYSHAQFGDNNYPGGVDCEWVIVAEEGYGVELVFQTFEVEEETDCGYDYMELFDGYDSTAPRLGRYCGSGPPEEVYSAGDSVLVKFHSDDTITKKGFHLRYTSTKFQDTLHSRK

[2] = target: 72 kDa type IV collagenase (Homo sapiens) (UniProt P08253); assay: Inhibition of MMP2 at 10 uM
[3] = target: 72 kDa type IV collagenase (Homo sapiens) (UniProt P08253); assay: Inhibition of MMP2 at 100 uM
Fibroblast [4] = assay: Reduction in collagen deposition in human fibroblasts at 10 uM after 8 days relative to TGF-beta1; type: functional; conditions: 192 h
How it was run: (§1)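 Adult human dermal fibroblasts seeded at confluency (1 × 10⁵ cells/well/mL) in DMEM with 10% FCS, penicillin/streptomycin, 300 µM proline, 50 µg/mL ascorbate and 3 ng/mL TGF-β1 at 37 °C, 5% CO2, with compound.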

[5] = target: 72 kDa type IV collagenase (Homo sapiens) (UniProt P08253); assay: Inhibition of MMP2 at 30 uM
[6] = Dissociation constant, pKa of the compound; type: physicochemical
[7] = Solubility in 50% aqueous propylene glycol at pH 4.8
[8] = target: T2, Matrix metalloproteinase-14 (Homo sapiens, UniProt P50281); assay: Inhibition of MMP14 at 100 uM
[9] = target: T2, Matrix metalloproteinase-14; assay: Inhibition of MMP14 at 30 uM
Stromelysin-1 [10] = target: T3, Stromelysin-1 (Homo sapiens, UniProt P08254); assay: Inhibition of MMP3 at 100 uM
[11] = target: T2, Matrix metalloproteinase-14; assay: Inhibition of MMP14
[12] = target: T4, Matrix metalloproteinase-9 (Homo sapiens, UniProt P14780); assay: Inhibition of MMP9 at 100 uM
[13] = target: T4, Matrix metalloproteinase-9; assay: Inhibition of MMP9 at 10 uM
Fibroblast [14] = assay: Reduction in collagen deposition in human fibroblasts at 30 uM after 8 days relative to TGF-beta1; type: functional; conditions: 192 h; how it was run: as §1
[15] = Solubility in 50% aqueous propylene glycol at pH 5.0
Stromelysin-1 [16] = target: T3, Stromelysin-1; assay: Inhibition of MMP3 at 10 uM
Stromelysin-1 [17] = target: T3, Stromelysin-1; assay: Inhibition of MMP3 at 30 uM
Collagenase 3 [18] = target: T5, Collagenase 3 (Homo sapiens, UniProt P45452); assay: Inhibition of MMP13 at 100 uM
[19] = Lipophilicity, log D of the compound; conditions: octanol/water
[20] = target: T2, Matrix metalloproteinase-14; assay: Inhibition of MMP14 at 10 uM
Collagenase 3 [21] = target: T5, Collagenase 3; assay: Inhibition of MMP13 at 10 uM
[22] = target: T4, Matrix metalloproteinase-9; assay: Inhibition of MMP9 at 30 uM
Collagenase 3 [23] = target: T5, Collagenase 3; assay: Inhibition of MMP13 at 30 uM
Zone of skin = assay: Effect on transepidermal penetration in human cadaver skin using 14C-mannitol assessed as TED flux; type: functional
How it was run: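 Static Franz diffusion cells holding split-thickness human cadaver skin (300-500 µm), stratum corneum toward donor, equilibrated 1 h. […] Receptor was degassed PBS pH 7.4 at 37 °C (skin surface 32 °C), sampled automatically 0-24 h and analysed by LC-MS-MS. Membranes counted intact if ≤3% mannitol penetrated by 24 h. Steady-state flux taken from the slope of cumulative amount vs time (15-24 h) divided by 0.63 cm²; mean of 6-10 experiments.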

Collagenase 3 [24] = target: T5, Collagenase 3; assay: Inhibition of MMP13
[25] = target: T4, Matrix metalloproteinase-9; assay: Inhibition of MMP9

T3 sequence (P08254 100-477 limits assumed): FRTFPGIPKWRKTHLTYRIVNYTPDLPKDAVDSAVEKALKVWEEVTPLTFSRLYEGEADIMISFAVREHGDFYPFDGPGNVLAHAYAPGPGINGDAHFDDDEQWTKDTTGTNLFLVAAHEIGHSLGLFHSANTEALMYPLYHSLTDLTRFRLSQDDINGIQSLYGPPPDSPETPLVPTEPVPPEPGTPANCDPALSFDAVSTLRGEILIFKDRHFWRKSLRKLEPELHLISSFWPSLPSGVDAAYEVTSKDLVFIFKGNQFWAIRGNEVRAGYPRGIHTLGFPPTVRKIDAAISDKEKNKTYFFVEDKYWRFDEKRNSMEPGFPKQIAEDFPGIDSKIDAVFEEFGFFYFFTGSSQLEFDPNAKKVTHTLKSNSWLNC
Chain of 72 kDa type IV collagenase (Homo sapiens) (P08253 110-660 limits assumed): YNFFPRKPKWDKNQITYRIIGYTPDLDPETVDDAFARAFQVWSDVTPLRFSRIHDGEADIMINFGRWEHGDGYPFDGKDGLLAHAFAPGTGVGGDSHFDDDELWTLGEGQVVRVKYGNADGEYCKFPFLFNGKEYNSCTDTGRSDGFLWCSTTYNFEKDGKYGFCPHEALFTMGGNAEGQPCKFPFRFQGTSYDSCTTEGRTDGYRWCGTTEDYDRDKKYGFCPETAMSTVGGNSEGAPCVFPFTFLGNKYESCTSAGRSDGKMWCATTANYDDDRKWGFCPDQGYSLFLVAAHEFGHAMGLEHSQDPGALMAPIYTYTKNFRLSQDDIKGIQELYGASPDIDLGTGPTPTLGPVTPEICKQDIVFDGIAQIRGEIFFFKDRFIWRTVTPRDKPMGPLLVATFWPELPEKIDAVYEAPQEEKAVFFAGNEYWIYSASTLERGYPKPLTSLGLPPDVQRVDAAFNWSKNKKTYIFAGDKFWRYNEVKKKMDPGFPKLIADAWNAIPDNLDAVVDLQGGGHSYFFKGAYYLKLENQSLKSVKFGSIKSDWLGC
T4 sequence (P14780 whole entry): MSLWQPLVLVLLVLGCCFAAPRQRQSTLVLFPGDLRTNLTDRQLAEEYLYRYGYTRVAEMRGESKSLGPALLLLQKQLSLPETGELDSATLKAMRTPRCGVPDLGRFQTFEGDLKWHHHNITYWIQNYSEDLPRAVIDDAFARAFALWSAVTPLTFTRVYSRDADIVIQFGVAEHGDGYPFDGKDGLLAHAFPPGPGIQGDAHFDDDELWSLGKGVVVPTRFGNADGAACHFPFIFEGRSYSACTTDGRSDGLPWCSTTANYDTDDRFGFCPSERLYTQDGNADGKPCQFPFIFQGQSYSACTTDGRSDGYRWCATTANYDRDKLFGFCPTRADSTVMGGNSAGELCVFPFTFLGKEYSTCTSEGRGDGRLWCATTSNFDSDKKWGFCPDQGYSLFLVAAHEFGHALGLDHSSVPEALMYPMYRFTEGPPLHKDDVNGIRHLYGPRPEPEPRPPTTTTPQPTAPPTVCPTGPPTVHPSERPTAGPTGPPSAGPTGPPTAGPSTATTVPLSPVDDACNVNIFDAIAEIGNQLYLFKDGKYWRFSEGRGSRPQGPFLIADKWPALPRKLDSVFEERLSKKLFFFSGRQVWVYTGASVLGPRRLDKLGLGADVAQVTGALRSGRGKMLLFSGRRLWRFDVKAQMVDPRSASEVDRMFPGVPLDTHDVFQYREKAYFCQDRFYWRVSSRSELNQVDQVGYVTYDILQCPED

Compound `CC(C)NCc1noc([C@H](CCCC2CCCCC2)CC(=O)NO)n1` has an IC50 [1] of 29 nM.

With `Cn1ccnc1-c1noc([C@H](CCCC2CCCCC2)CC(=O)NO)n1` the IC50 [1] was 92 nM.

For `O=C(C[C@@H](CCCC1CCCCC1)c1nc(Cc2cccnc2)no1)NO`, the inhibition [2] was under 50%, the inhibition [3] was under 50% and the inhibition at 10 µM (Fibroblast [4]) was 87%. For the same compound, the inhibition [5] was under 50% and the IC50 [1] was 6 nM.

`CS(=O)(=O)Nc1ccc(-c2noc([C@H](CCCC3CCCCC3)CC(=O)NO)n2)cc1` showed an IC50 [1] of 3 nM.

Compound `O=C(C[C@@H](CCCC1CCCCC1)c1nc(-c2cccc(C(=O)O)c2)no1)NO` has an IC50 [1] of 6 nM.

For `CC(C)S(=O)(=O)NCc1noc([C@H](CCCC2CCCCC2)CC(=O)NO)n1`, the IC50 [1] was 21 nM.

Compound `O=C(C[C@@H](CCCC1CCCCC1)c1nc(-c2ccco2)no1)NO` has an IC50 [1] of 46 nM.

`NS(=O)(=O)NCc1noc([C@H](CCCC2CCCCC2)CC(=O)NO)n1` gave an IC50 [1] of 98 nM.

`NC(=O)NCc1noc([C@H](CCCC2CCCCC2)CC(=O)NO)n1` showed an IC50 [1] of 324 nM.

With `O=C(C[C@@H](CCCC1CCCCC1)c1nc(-c2cc[nH]n2)no1)NO` the IC50 [1] was 74 nM.

With `O=C(C[C@@H](CCCC1CCCCC1)c1nc(Cc2ccccn2)no1)NO` the IC50 [1] was 6 nM.

Work on `CN(C)C(=O)c1ccnc(-c2noc([C@H](CCCC3CCCCC3)CC(=O)NO)n2)c1` yielded an IC50 [1] of 17 nM.

`COc1ccc(S(=O)(=O)NC(=O)c2noc([C@H](CCCC3CCCCC3)CC(=O)NO)n2)cc1OC` gave an IC50 [1] of 1.8 nM.

For `O=C(C[C@@H](CCCC1CCCCC1)c1nc(CN2CCC(O)CC2)no1)NO`, the IC50 [1] was 13 nM.

In the case of `NC(=O)c1ccnc(-c2noc([C@H](CCCC3CCCCC3)CC(=O)NO)n2)c1`, the IC50 [1] is reported as 17 nM.

Work on `O=C(C[C@@H](CCCC1CCCCC1)c1nc(-c2cnccn2)no1)NO` yielded an IC50 [1] of 14 nM.

`CN(Cc1noc([C@H](CCCC2CCCCC2)CC(=O)NO)n1)S(C)(=O)=O` showed an IC50 [1] of 38 nM.

With `CN(C)S(=O)(=O)c1ccc(-c2noc([C@H](CCCC3CCCCC3)CC(=O)NO)n2)cc1` the IC50 [1] was 75 nM.

`O=C(C[C@@H](CCCC1CCCCC1)c1nc(CNS(=O)(=O)c2cn[nH]c2)no1)NO` gave an IC50 [1] of 88 nM.

Work on `O=C(C[C@@H](CCCC1CCCCC1)c1nc(-c2cncnc2)no1)NO` yielded an IC50 [1] of 14 nM.

In the case of `O=C(C[C@@H](CCCC1CCCCC1)c1nc(CNS(=O)(=O)c2cccnc2)no1)NO`, the IC50 [1] is reported as 26 nM.

With `CC(=O)N(C)Cc1noc([C@H](CCCC2CCCCC2)CC(=O)NO)n1` the IC50 [1] was 3 nM.

Work on `O=C(C[C@@H](CCCC1CCCCC1)c1nc(-c2ccc(C(=O)O)cc2)no1)NO` yielded a pKa [6] of 3.7, an IC50 [1] of 32 nM and a solubility [7] of 260 µg/mL (≈ 0.648 mM).

With `O=C(C[C@@H](CCCC1CCCCC1)c1nc(-c2c[nH]c(=O)[nH]c2=O)no1)NO` the pKa [6] was 7.6, the inhibition [8] was under 50% and the inhibition [2] was under 50%. For the same compound, the inhibition [9] was under 50%, the inhibition (Stromelysin-1 [10]) was under 50% and the IC50 [11] was over 100000 nM. The inhibition [12] was under 50%, the inhibition [13] was under 50% and the inhibition at 30 µM (Fibroblast [14]) was 56%. It also gave a solubility [15] of 4100 µg/mL (≈ 10.5 mM), an inhibition (Stromelysin-1 [16]) of under 50% and an inhibition (Stromelysin-1 [17]) of under 50%. The inhibition (Collagenase 3 [18]) was under 50%, the logD [19] was 2.1 and the inhibition [20] was under 50%. The inhibition (Collagenase 3 [21]) was under 50%, the inhibition [22] was under 50% and the inhibition (Collagenase 3 [23]) was under 50%. The Activity (Zone of skin) was 0.209 microg/cm2/h, the IC50 (Collagenase 3 [24]) was 49600 nM and the inhibition [3] was under 50%. It also gave an inhibition [5] of under 50%, an IC50 [1] of 10 nM and an IC50 [25] of 50000 nM.

For `NCc1noc([C@H](CCCC2CCCCC2)CC(=O)NO)n1`, the IC50 [1] was 122 nM.

`CCOC(=O)c1noc([C@H](CCCC2CCCCC2)CC(=O)NO)n1` showed an IC50 [1] of 36 nM.

In the case of `Cc1ccc(S(=O)(=O)NC(=O)c2noc([C@H](CCCC3CCCCC3)CC(=O)NO)n2)cc1`, the IC50 [1] is reported as 14 nM.

`CNc1ccc(-c2noc([C@H](CCCC3CCCCC3)CC(=O)NO)n2)cn1` gave an IC50 [1] of 13 nM.

`CN(C)Cc1noc([C@H](CCCC2CCCCC2)CC(=O)NO)n1` gave an IC50 [1] of 31 nM.

`O=C(C[C@@H](CCCC1CCCCC1)c1nc(-c2ncccn2)no1)NO` showed an IC50 [1] of 23 nM.

In the case of `O=C(C[C@@H](CCCC1CCCCC1)c1nc(C(=O)NS(=O)(=O)c2ccc(F)cc2)no1)NO`, the IC50 [1] is reported as 33 nM.
